Bioassay records from PubChem.
Many of the other results were omitted from the sample, so hits are more common in it than they were.
Mdm2 ligase inh: MDM2-luciferase reporter signal enhancers, primary screen, MDM2 E3 ligase inhibitor project, cell-based, luminescence, 1536-well; signal enhancement, % at 5 µM; cell-based MDM2 ubiquitination luciferase reporter, 2 h; 0 = plate control, 100 = twice control, blank-subtracted; hit rate 0.11% among 210,000; E3 ubiquitin-protein ligase Mdm2 (Homo sapiens), Q00987;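 active means signal enhancement of 30% or more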;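 further: luminescence tracks abundance of the self-degrading MDM2-luciferase fusion protein; higher signal means inhibition of MDM2 E3 ligase activity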
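System: stable MDM2–luciferase fusion reporter cells / Input: 2000 cells seeded into each well / Schedule: 4 h settle plus 2 h compound, 37 °C / Compound: single-point 5 µM / Buffer or medium: cells held in DMEM / Benchmarks: control and blank well means / Evaluation: percent signal gain over controls, blank-subtracted / Measured by: luciferase luminescence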
L major viab: Leishmania major promastigote growth inhibition, primary screen; Leishmania major promastigotes, resazurin fluorescence viability; hit rate 9% among 200,000; AID 1063, 2008; inhibition, % at 10 µM; in the data active means inhibition above about 50%;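 further: promastigotes grown with compound for 44 hours at 28 °C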
S1P3 antag: S1P3 receptor antagonists, primary screen, cell-based | hit rate 0.27% among 170,000 | CHO S1P3 NFAT-BLA reporter, FRET fluorescence, antagonist mode | inhibition, % at 4.98 µM | Sphingosine 1-phosphate receptor 3 (Homo sapiens), Q99500 | AID 485, 2006;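 active means inhibition above the plate cutoff, the mean inhibition of test wells on that plate plus 3 SD, cut at about 28% in these data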;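 further: cells challenged with S1P at its EC80 of 0.8 µM; blue over green emission ratio from cleaved BLA substrate after 4 h stimulation; 0% = S1P-stimulated wells and 100% = unstimulated DMSO-only wells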
Target sequence (Q99500 whole entry, looked up): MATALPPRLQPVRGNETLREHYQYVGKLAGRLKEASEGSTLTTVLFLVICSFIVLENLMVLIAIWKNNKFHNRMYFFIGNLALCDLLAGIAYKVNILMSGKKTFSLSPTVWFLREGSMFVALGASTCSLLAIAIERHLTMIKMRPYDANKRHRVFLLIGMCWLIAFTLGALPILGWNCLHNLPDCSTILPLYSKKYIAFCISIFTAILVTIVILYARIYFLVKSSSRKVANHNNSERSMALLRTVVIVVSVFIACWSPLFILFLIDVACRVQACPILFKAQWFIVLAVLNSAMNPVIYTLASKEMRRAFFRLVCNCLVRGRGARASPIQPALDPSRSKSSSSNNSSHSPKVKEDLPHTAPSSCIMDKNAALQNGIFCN
S1P4 ag: S1P4 receptor agonists, primary screen, cell-based | hit rate 0.35% among 220,000 | AID 1509, 2009 | S1P4-expressing cell line, agonist reporter assay | activation, % at 4.98 µM | Sphingosine 1-phosphate receptor 4 (Homo sapiens), O95977; in the data active means activation above about 11%;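 further: 0% = DMSO vehicle and 100% = reference agonist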
S1P4 antagonist: S1P4 receptor antagonists, primary screen, cell-based. Sphingosine 1-phosphate receptor 4 (Homo sapiens), O95977. S1P4-expressing cells, antagonist mode, reporter read-out. inhibition, % at 4.98 µM. hit rate 0.26% among 220,000. AID 1510, 2009; in the data active means inhibition above about 29%;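 further: 0% = wells stimulated with agonist and 100% = vehicle wells without agonist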
The depositor's hits bear a star; · = no result shown.

SMILES	Mdm2 ligase inh	L major viab	S1P3 antag	S1P4 ag	S1P4 antagonist
Cc1ccccc1NC(=O)c1ccc([N+](=O)[O-])o1	1.3	69.2*	1.8	1.0	26.0
Cc1ccc(Cl)cc1NC(=O)Cn1cc2c(n1)CCCC2	-16.3	-8.3	-4.3	1.6	-8.7
NCCOc1ccc(C2CCCCC2)cc1	12.1	100.0*	-1.7	0.6	0.2
COc1ccc(NC(=S)NCCc2c[nH]c3ccccc23)c(OC)c1	-9.5	27.6	-3.1	1.9	13.5
COCCn1nnnc1C(c1cc2cc(OC)ccc2[nH]c1=O)N1CCC(Cc2ccccc2)CC1 (stereo unspecified)	-8.7	50.3*	-25.6	1.6	-4.1
C=CCNCCCOc1ccc(Cl)cc1C(C)(C)C	-12.0	99.6*	1.7	0.0	4.2
C=CCn1cnc2scc(-c3ccc(C)cc3)c2c1=O	-2.0	-4.1	·	0.2	-4.2
Cc1ccc(N=C2C(=S)N(c3ccc(C)cc3)C(=N)N2/N=C/c2ccc(Cl)cc2)cc1	-7.5	100.1*	·	2.6	-21.6
COc1ccc(C2C(C(=O)N3CCN(C)CC3)c3cc(OC)c(OC)cc3C(=O)N2C)cc1 (stereo unspecified)	30.6*	0.0	-14.1	0.7	-1.9
CCN(c1ccc(C)c(C)c1)S(=O)(=O)c1c(C)[nH]c(=O)[nH]c1=O	-17.9	-3.5	·	-1.6	-0.9
CCc1ccc(N(CC(=O)NC)S(C)(=O)=O)cc1	-8.9	-7.7	-24.1	0.1	-11.6
CCOc1ccc(-c2nnn(CC(=O)NCCc3c[nH]c4ccccc34)n2)cc1	-29.9	93.9*	·	-0.8	4.5
O=c1c2ccccc2nc(SCc2nc(-c3ccccc3)no2)n1-c1ccc(F)cc1	-8.0	87.2*	29.3	-0.7	-3.1
CCOC(=O)c1ccc(NC(=O)COC)cc1	12.5	-8.6	11.4	-1.3	-17.2
COc1ccccc1-n1cc(CN2CCN(C3CCCCC3)C(CCO)C2)cn1 (stereo unspecified)	-4.8	7.1	-3.3	1.5	-20.8
c1ccc(-n2ncc3c(NCc4cccnc4)ncnc32)cc1	-15.8	61.3*	8.5	-2.3	7.5
CC(=O)NC1(C(F)(F)F)C(=O)NC(C)=C1C#N (stereo unspecified)	-24.2	-5.5	14.2	0.7	-10.9
CN(CCOc1cccc(C(F)(F)F)c1)Cc1ccccc1	-1.1	-3.0	-3.0	-0.6	3.7
O=C(O)CCN1CC2([N+](=O)[O-])C=CC(=O)C([N+](=O)[O-])(C1)C2CC(=O)c1ccccc1 (stereo unspecified)	-13.2	-1.4	10.1	0.5	-19.9
CCNc1nc(-c2ccc(OC(F)F)cc2)c(C)s1	-24.0	14.4	-7.4	-0.7	-13.8
CSc1ccccc1NC(=O)Nc1cccc(Cl)c1	-5.6	17.0	·	-2.8	6.4
Cc1sc(NC(=O)c2ccco2)c(C(c2cccnc2)N2CCN(c3ccc(F)cc3)CC2)c1C (stereo unspecified)	-13.0	80.0*	-31.0	0.5	-7.3
CCN(CC)c1ccc(/C=N/NC(=O)c2cccc(S(=O)(=O)Nc3ccccc3OC)c2)c(O)c1	-19.0	100.1*	9.4	0.0	-5.1
Nc1[nH]n2c(=O)c3c(nc2c1N=Nc1ccccc1)CCCC3	-7.2	90.9*	·	-0.2	-12.7
CC(C)/C=C1\CC/C(=C\c2cccnc2)C1=O	-1.5	53.9*	-6.9	1.6	-2.1
SMILES	Mdm2 ligase inh	L major viab	S1P3 antag	S1P4 ag	S1P4 antagonist
CC1Cc2ccccc2N1S(=O)(=O)c1cccs1 (stereo unspecified)	-1.9	90.0*	22.7	-1.6	-8.9
COc1ccccc1CNC(=O)COC(=O)/C=C/c1cccs1	-8.0	50.7*	-8.5	0.9	-21.0
COCCNc1c(-c2ccc(OC)cc2)nc2ccc(Cl)cn12	-1.6	76.2*	1.2	1.7	-7.2
Clc1ccc(-c2noc(CSc3nnc(Cc4cccs4)n3-c3ccccc3)n2)cc1	-12.6	6.0	·	0.9	-47.6
Cc1cc2nnc(SCC(=O)NCC3CCCO3)n2c2ccccc12 (stereo unspecified)	-5.4	7.0	-13.0	-0.3	10.8
CC(C)(C)c1ccc(S(=O)(=O)NCCc2ccncc2)cc1	-3.5	9.8	-3.4	-1.3	-1.4
Cn1c(=O)cc(Nc2ccccc2)c2c(=O)n(-c3ccccc3)c(=O)n(-c3ccccc3)c21	-9.4	·	1.6	-1.1	11.7
CCOc1ccc2nc(N3CCCC(C(=O)NCC4CCCO4)C3)sc2c1 (stereo unspecified)	-2.5	·	11.7	-1.2	-2.1
Cc1cc(C)c2nc(N3CCC(C(=O)NCCCN4CCCCC4)CC3)sc2c1	10.3	97.4*	·	0.3	0.2
CCN(CC(O)COCc1ccc(Cl)cc1)C1CCCCC1 (stereo unspecified)	-23.5	68.1*	-2.0	0.7	7.5
CC(C)c1ccccc1NC(=S)NN(Cc1ccccc1)c1ccccc1	-10.5	54.1*	·	1.3	4.7
COc1cc(C2NC(=O)NC(C)=C2C(C)=O)ccc1O (stereo unspecified)	-8.3	·	-21.0	1.5	-3.5
O=C(Cc1ccccc1)N[C@@H](Cc1ccc(O)cc1)C(=O)O	14.7	·	·	·	·
N#CCSc1nc2c(sc(=S)n2Cc2ccco2)c(=O)n1-c1ccc(F)cc1	3.5	95.5*	·	1.2	0.6
CC(C)(CNC(=S)NCCc1ccccc1)CNC(=S)NCCc1ccccc1	-12.9	95.4*	-3.7	-3.8	-0.2
CC1CCN(Cc2ccc(-c3nnn(CC(=O)Nc4ccccc4Cl)n3)cc2)CC1	6.2	64.3*	8.0	1.9	-17.0
COc1ccc(OCc2nnc(SC(C)C(=O)Nc3nccs3)n2-c2ccccc2)cc1 (stereo unspecified)	-16.1	16.2	10.6	-0.8	4.4
Cc1csc(SCC(=O)Nc2sc3c(c2C#N)CCC3)n1	-5.2	99.4*	·	1.1	1.7
O=C(NCc1ccco1)/C(=C\C=C\c1ccccc1)NC(=O)c1ccccc1Br	-12.4	16.0	-3.2	0.1	7.5
O=C(CSc1ncn[nH]1)Nc1ccc(Cl)c(S(=O)(=O)N2CCOCC2)c1	-0.7	2.0	-1.0	-0.8	-14.8
COc1cc(/C=C/C(=O)Nc2cc(C(F)(F)F)ccc2Cl)cc(OC)c1OC	2.5	66.8*	·	0.2	-70.4
Cc1ccc(C)c(S(=O)(=O)Nc2cc(SCC(=O)O)c(O)c3ccccc23)c1	3.4	99.7*	-1.4	1.1	-12.6
